Screening results: PubChem, several laboratories
Mdm2 ligase inh = MDM2-luciferase reporter signal enhancers, primary screen, MDM2 E3 ligase inhibitor project, cell-based, luminescence, 1536-well; AID 1230, 2008; 0.11% of 210,000 active; cell-based MDM2 ubiquitination luciferase reporter, 2 h; 0 = plate control, 100 = twice control, blank-subtracted; signal enhancement, % at 5 µM; E3 ubiquitin-protein ligase Mdm2 (Homo sapiens), Q00987;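 active = signal enhancement of 30% or more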;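 note: luminescence tracks abundance of the self-degrading MDM2-luciferase fusion protein; higher signal means inhibition of MDM2 E3 ligase activity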
Target sequence (Q00987 whole entry, looked up, the tested form may be a part): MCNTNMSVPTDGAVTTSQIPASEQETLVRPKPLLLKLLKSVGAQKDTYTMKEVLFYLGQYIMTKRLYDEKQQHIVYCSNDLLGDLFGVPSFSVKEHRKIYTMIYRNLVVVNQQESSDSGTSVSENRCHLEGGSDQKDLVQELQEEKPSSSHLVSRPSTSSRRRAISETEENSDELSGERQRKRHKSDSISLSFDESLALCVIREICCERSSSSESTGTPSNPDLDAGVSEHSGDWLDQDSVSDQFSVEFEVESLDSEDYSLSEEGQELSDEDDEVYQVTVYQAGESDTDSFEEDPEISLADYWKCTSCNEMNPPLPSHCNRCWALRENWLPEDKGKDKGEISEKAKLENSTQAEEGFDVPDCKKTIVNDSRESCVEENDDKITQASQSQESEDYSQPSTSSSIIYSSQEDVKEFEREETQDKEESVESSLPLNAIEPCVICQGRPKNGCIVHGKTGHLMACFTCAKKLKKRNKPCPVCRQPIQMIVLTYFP
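Timing – 2 h compound exposure at 37 °C · Assay system – mammalian cells stably expressing self-ubiquitinating, self-degrading MDM2 E3–luciferase fusion · Amount – 2000 cells seeded into each well · Measure – % luminescence enhancement versus blank-corrected plate control mean · Measured by – SteadyLite luminescence, 15 min reagent step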
NPY1 pot ag = NPY-Y1 receptor potentiators or agonists, primary screen, cell-based | NPY-Y1 expressing cells, potentiator/agonist activation | activation, % at 3.6 µM | 0.37% of 220,000 active | AID 1304, 2008; in the data active = activation above about 33%, passing the limit was not always enough;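 note: cells stimulated with NPY at EC10 then isoproterenol at EC100; 0% = low agonist plus stimulus and 100% = saturating agonist plus stimulus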
NPY-Y2 PAM-ag = NPY-Y2 potentiators or agonists, primary screen, cell-based. Neuropeptide Y receptor type 2 (Homo sapiens), P49146. cells expressing NPY-Y2, potentiator/agonist read-out. activation, % at 3.6 µM. 0.45% of 220,000 active; in the data active = activation above about 27%;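 note: cells stimulated with NPY near EC25 plus isoproterenol at EC100; 0% = vehicle plus submaximal agonist and 100% = vehicle plus saturating agonist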
NPY Y1 blocker = NPY-Y1 receptor antagonists, primary screen, cell-based. HEK293-CNG Y1 cells, membrane potential fluorescence; NPY at EC95, then isoproterenol. inhibition, % at 3.6 µM. 1% of 200,000 active;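 active = inhibition above the campaign mean inhibition of all tested compounds plus 3 SD, cut at about 20% in these data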;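 note: 0% = DMSO wells given NPY plus isoproterenol and 100% = isoproterenol alone without NPY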
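material = HEK293 cells with Y1 receptor plus CNG channel | also added = NPY 25 nM then isoproterenol 1 µM plus Ro 20-1724 25 µM | schedule = dye 3 h, compound 60 min room temperature, stimulation 45 min | measured by = membrane potential fluorescence | benchmarks = high control isoproterenol alone, low control NPY with isoproterenol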
Measles CPE = compounds protecting cells from measles virus cytopathic effect, primary screen, measles RdRp inhibitor project, single point, MLSMR library, absorbance; Measles virus-infected cells, CPE protection; protection (pct of control), % at 4 µM; 1.5% of 140,000 active; AID 841, 2007; in the data active = protection mostly above about 24%, no sharp cut-off; inactive = mostly below about 26%
NPY Y2 blocker = NPY-Y2 receptor antagonists, primary screen, cell-based; Neuropeptide Y receptor type 2 (Homo sapiens), P49146; NPY-Y2 expressing cells, antagonist mode; inhibition, % at 2.7 µM; 0.99% of 140,000 active; AID 793, 2007; in the data active = inhibition above about 17%;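 note: 0% = vehicle with agonist challenge and 100% = reference antagonist with challenge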
* = called active by the depositor; / = no result given. Compounds with a hit are over-represented: about 2.8% of the library has one in this group of screens.

SMILES	Mdm2 ligase inh	NPY1 pot ag	NPY-Y2 PAM-ag	NPY Y1 blocker	Measles CPE	NPY Y2 blocker
COc1c2ccoc2nc2c(OC)c(OCC(OC(C)=O)C(C)(C)O)ccc12 (stereo unspecified)	-4.4	-10.2	-18.4	1.7	/	/
OCCNCCCCOc1ccc(OCc2ccccc2)cc1	-22.9	-27.4	-10.1	9.5	5.3	7.2
O=C(Nc1ccccn1)C(F)(F)C(F)(F)C(F)(F)C(F)(F)C(=O)Nc1ccccn1	-9.1	11.2	-2.4	8.6	9.9	-0.9
CC(Cc1cccnc1)NC(=O)c1ccccc1OC1CCN(S(C)(=O)=O)CC1 (stereo unspecified)	-3.9	-2.4	1.2	0.0	/	/
CC(=O)Oc1ccc(C(c2ccc(OC(C)=O)cc2)c2ccccn2)cc1	/	-125.0	-28.2	102.0*	5.0	108.2*
CCOC(=O)N1CCC(n2c(SCC(=O)NCCC3=CCCCC3)nc3ccccc3c2=O)CC1	-13.2	-33.2	-38.7	36.2*	10.6	19.1*
COC(=O)C(C)N(C(=O)c1ccc(Cl)cc1)c1c(C)cccc1C (stereo unspecified)	-6.7	-14.6	-5.3	8.6	5.1	7.1
O=c1cc(N2CCCCC2)c(-c2ccccc2)nn1Cc1ccc(Cl)cc1Cl	-18.1	16.3	-6.8	2.7	43.0*	-1.3
Cc1cccc(-n2c(SCC(=O)Nc3ncc(Cl)cc3Cl)nc3ccccc32)c1	-11.5	-24.9	-26.1	4.7	42.8*	8.9
CC1(C)NC(=O)N(CC(O)COc2cc3ccccc3cc2C(=O)N2CCCCC2)C1=O (stereo unspecified)	-1.9	8.2	6.6	-7.6	2.2	2.3
O=C1N(Cc2cccc(Cl)c2)C[C@@H]2C[C@@H](c3cccn3-c3ccccn3)N3CCC[C@@]123	-3.3	-9.1	-15.2	18.5	/	/
CC(C)(C)NCC(O)COc1ccc(Br)cc1 (stereo unspecified)	2.7	107.5*	97.4*	-11.4	/	/
Cc1cccc(/C(N)=N/OC(=O)CCCN2C(=O)c3ccccc3C2=O)c1	-3.7	-29.9	-18.3	29.2*	3.8	8.3
Cc1cc(F)ccc1S(=O)(=O)Nc1ccccc1C(=O)NCc1ccccn1	-95.4	-15.9	-11.3	5.7	/	/
COc1ccc(NC(=O)c2ccccc2NC(=O)CSc2ccc(Cl)cc2)cc1	-12.9	0.1	-26.8	-5.3	10.5	1.8
COc1cc2c(cc1OC)-c1cc(N3CCCCCC3)nc(=O)n1CC2	-5.6	-23.1	-3.0	24.4*	9.0	32.3*
Cn1c(=N)n(CC(O)c2ccco2)c2ccccc21 (stereo unspecified)	-13.0	0.2	-25.8	7.5	9.8	4.2
CCN1CCN(c2oc(COc3ccc(Cl)cc3)nc2C#N)CC1	-5.8	-17.9	-46.0	/	/	/
O=C(OCc1csc(Nc2ccccc2)n1)c1ccc(Cl)cc1	-10.5	-10.7	-16.5	11.8	13.1	7.7
CN(C)CCCN(C(=O)c1sc2ccccc2c1Cl)c1nc2c(F)cccc2s1	-16.1	-38.6	-20.5	20.3*	27.6	17.7*
Cc1cccc(Cc2cnc(N3C(=N)SC(C)C3=O)s2)c1 (stereo unspecified)	-4.4	-27.4	-44.8	15.9	/	/
Cc1cc(C)nc(N(C#N)C(C)C(=O)N(C)C)n1 (stereo unspecified)	-9.9	-2.4	0.5	-0.1	7.2	0.7
CSCCC1NC(=O)N(C(C)C(=O)Nc2cc(Cl)cc(Cl)c2)C1=O (stereo unspecified)	-5.1	-0.2	-3.8	0.7	/	/
COc1cc2c(cc1OC)-c1cc(N3CCCc4ccccc43)nc(=O)n1CC2	-7.0	-39.7	-9.9	122.6*	3.6	135.8*
COc1ccc(N2CCN(c3oc(COc4ccc(Cl)cc4Cl)nc3C#N)CC2)cc1	-25.1	-51.0	-15.9	51.8*	4.0	10.8
SMILES	Mdm2 ligase inh	NPY1 pot ag	NPY-Y2 PAM-ag	NPY Y1 blocker	Measles CPE	NPY Y2 blocker
Cc1ccc2c(c1)C=CC(C)(C)S2=O (stereo unspecified)	118.3*	-11.6	8.7	7.0	3.2	2.9
O=C(NC(Cc1c[nH]c2ccccc12)C(=O)Nc1ccc(OC(F)(F)F)cc1)c1cccs1 (stereo unspecified)	4.1	16.2	13.4	-12.1	52.1*	-3.5
COc1ccc(C(c2nnnn2Cc2ccccc2)N2CCN(C(=O)c3ccco3)CC2)cc1 (stereo unspecified)	6.2	8.3	3.0	2.2	7.2	2.6
O=C(Cc1ccc([N+](=O)[O-])cc1)Nc1cccc(C(F)(F)F)c1	-16.1	7.3	12.1	-4.0	72.7*	-0.7
Fc1ccc(OCc2nc(-c3ccncc3)n[nH]2)cc1	-10.8	-6.3	2.6	4.7	/	/
CCCC(=O)Nc1sc(C)c(C)c1C(=O)Nc1cccc(C)c1	-4.8	-10.2	-4.0	5.0	9.9	1.2
COc1ccc(C(=O)C(CCCCC(CN(C)C)C(=O)c2ccc(OC)cc2)CN(C)C)cc1 (stereo unspecified)	-17.2	-92.8	-22.7	21.2*	7.4	22.1*
CC(C)Oc1ccc(C2C(C(=O)c3ccco3)=C(O)C(=O)N2CCCN(C)C)cc1 (stereo unspecified)	/	5.0	-2.2	-1.3	/	0.6
CCOC(=O)c1cccc(NC(=O)CSc2nc(N)cc(N)n2)c1	-15.5	-5.7	-13.5	-0.2	31.3*	0.8
O=C(CNC(=O)c1ccccc1F)Nc1ccccc1C(F)(F)F	-9.1	2.2	3.9	-5.3	/	/
CC(NS(=O)(=O)c1cccc(Cl)c1)C(=O)Nc1ccc(-c2nc3ccccc3s2)cc1 (stereo unspecified)	2.6	54.6*	19.9	-10.0	6.2	-3.3
O=C(CSc1ccc(-c2ccco2)nn1)NC1CCCCC1	8.7	13.1	4.4	0.5	/	/
COc1ccc(N2CCN(C(=O)c3ccc(NS(=O)(=O)c4cccc(F)c4)cc3)CC2)cc1	-7.5	15.5	15.3	-2.4	18.8*	0.1
Cn1ncc(C#N)c1/N=C/N(Cc1ccccc1)Cc1ccccc1	-13.3	-69.9	-32.3	22.1*	5.3	25.6*
COc1ccc(CCNC(=O)Cn2cnc3c(cnn3-c3ccccc3Cl)c2=O)cc1OC	-13.8	-1.6	-10.9	1.4	8.2	3.2
CCCNC(=S)Nc1c(C)n(C)n(-c2ccccc2)c1=O	/	-7.5	-9.1	4.0	/	/
CCCC(c1nnnn1Cc1ccco1)N1CCN(C(=O)c2ccco2)CC1 (stereo unspecified)	-7.7	8.8	0.5	-4.1	44.0*	2.9
O=C(O)c1ccc(N2Cc3ccccc3C2)cc1O	-9.2	7.8	-2.9	-1.2	70.7*	4.0
Cc1ccc([N+](=O)[O-])c(OCC(O)CNC(C)(C)C)c1 (stereo unspecified)	-8.8	112.6*	104.7*	/	/	/
Cc1ccc(NC(=O)C2C(c3ccccc3)C=CC(c3ccccc3)C2C(=O)O)cc1 (stereo unspecified)	1.1	-1.1	-7.9	-3.4	27.1*	-1.0
